Data on four compounds can be found in publication PMC9753534 (ACS Omega, 2022).

The structures appear in SMILES notation.

For one assay, the target named is EGFR^T790M (Homo sapiens, UniProt P00533, T790M). Briefly: biochemical. The class given is biochemical.
A further assay concerns MCF-7 cell line. Briefly: MTT antiproliferative test, MCF-7. Type of assay: cell-based. Conditions: Homo sapiens, MCF7, read-out: IC50 (n = 3), antiproliferative effect vs MCF-7.
The nature of assay [1]: Antioxidant activity by ABTS method. Conditions: absorbance at 734 nm. In a few lines: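 ABTS radical cation was generated by mixing ammonium peroxodisulfate (65 mmol/dm3) with ABTS in phosphate buffer pH 7.4 and leaving it overnight. The stock was diluted in phosphate buffer pH 7.4 and A734 was read. Test compound was added after 1 min, mixed, and A734 was re-read. Results are expressed as trolox equivalents from a linear trolox calibration (absorbance decrease vs concentration).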

Another assay deals with EGFR^WT (Homo sapiens, UniProt P00533). The experiment in a line: HTRF kinase inhibitory assay, EGFR^WT. The class given is biochemical.
A further assay concerns A549 cell line. Briefly: MTT antiproliferative test, A549. Type of assay: cell-based. Conditions: Homo sapiens, A549, read-out: IC50 (n = 3), antiproliferative effect vs A549.

Consider `N=c1c2sc3sc4c(=N)n(-c5ccccc5)c(=O)[nH]c4c3c2[nH]c(=O)n1-c1ccccc1` [Compound 5, 1,8-Diimino-2,7-diphenyl-1,4,7,8-tetrahydro-2H,5H-9,10-dithia-2,4,5,7-tetraaza-indeno[1,2-a]indene-3,6-dione], for which the IC50 against EGFR^T790M was 15.1 ± 0.51 µM; in the assay with MCF-7 cell line, 17.3 ± 0.71 µM; on EGFR^WT, 2020 ± 120 nM; in the assay with A549 cell line, 7.54 ± 0.32 µM. Moreover, the “radical scavenging activity (ABTS)” value in assay [1] is reported as 70%.

As for `C#Cc1cccc(Nc2ncnc3cc(OCCOC)c(OCCOC)cc23)c1` [erlotinib, reference compound], the IC50 was found to be 21.8 ± 1.85 µM with MCF-7 cell line and 19.3 ± 1.85 µM with A549 cell line.

For `N#Cc1sc2sc(C#N)c(N)c2c1N` [Compound 1, 3,4-diaminothieno[2,3-b]thiophene-2,5-dicarbonitrile], the IC50 at EGFR^T790M was found to be 7.89 ± 0.31 µM; in the assay with MCF-7 cell line, 8.57 ± 0.31 µM; on EGFR^WT it was 290 ± 50 nM; with A549 cell line, 5.09 ± 0.15 µM. Also, the “times the activity of gefitinib vs EGFR^T790M” value on EGFR^T790M (ratio of IC50 vs gefitinib) is given as 2.71 times.

As to `Nc1c(-c2nnn[nH]2)sc2sc(-c3nnn[nH]3)c(N)c12` [Compound 7, 2,5-Di(1H-tetrazol-5-yl)thieno[2,3-b]thiophene-3,4-diamine], the IC50 at EGFR^T790M was determined as 16.3 ± 0.61 µM; in the assay on MCF-7 cell line, 17.3 ± 0.71 µM; against EGFR^WT, 3270 ± 160 nM; in the assay with A549 cell line, 8.27 ± 0.16 µM.
